Rows were chosen to be rich in hits. Some 3.7% of all compounds tested hit in one or more screens of this group.
EBV gp42 block – Epstein-Barr virus gp42 inhibitors, primary screen, biochemical, uHTS, fluorescence polarization | inhibition, % (tested at 21.74 µM) | Fluorescence polarization binding assay, mP read-out | AID 1085, 2008 | hit rate 0.42% among 220,000; in the data active = inhibition above about 50%
RBBP9 inhibitor – human RBBP9 inhibitors, primary screen, biochemical, fluorescence polarization, FP-Rh probe, HTS | inhibition, % at 7.94 µM | hit rate 0.2% among 220,000 | Serine hydrolase RBBP9 (Homo sapiens), O75884 | recombinant RBBP9 | AID 1515, 2009;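 active = inhibition above the campaign mean of all tested compounds plus 3 SD, cut at about 14% in these data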;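 note: plate controls were DMSO wells with RBBP9 for no effect and wells lacking RBBP9 protein for full effect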
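Test system: recombinant human RBBP9. Quantity: 2.5 µM RBBP9 dispensing solution, before mixing. Detection: FP readout at 525/598 nm. Reagent: Serine-hydrolase probe FP-Rh, 375 nM pre-mixing. Measure: % inhibition. Control set: DMSO-treated enzyme wells and wells lacking RBBP9. Buffer or medium: Tris-NaCl-Pluronic buffer, pH 8.0. Times: preincubation 30 min plus labeling 45 min at 25 °C.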
p47phox inh – p47phox/p22phox peptide binding inhibitors, primary screen, biochemical, uHTS, NADPH oxidase regulatory subunit; inhibition, % at 24.7 µM; hit rate 0.53% among 220,000; fluorescence polarization, 2 h; Neutrophil cytosol factor 1 (Homo sapiens), P14598;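 note: 0% = p47phox with labelled peptide and 100% = labelled peptide alone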
WT yeast gro inh – growth inhibition of WT strain, primary screen, mitochondrial fusion inhibitor project, WT and mutant strains, chemical genetic | mitochondrial fusion phenotypic screen | inhibition, % at 10 µM | hit rate 2.1% among 190,000 | AID 1362, 2008; in the data active = inhibition above about 58%; tested in S. cerevisiae
14-3-3 Bad PPI – inhibitors of 14-3-3 zeta/Bad binding, primary screen, biochemical, TR-FRET, bovine 14-3-3 zeta; hit rate 0.71% among 220,000; inhibition, % at 21.7 µM; TR-FRET 14-3-3zeta/Dy647-pBad peptide displacement, 1 h; 14-3-3 protein zeta/delta (Bos taurus), P63103; AID 781, 2007;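 active = inhibition above about 70%, limit read from the data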;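 note: 0% = full 14-3-3 plus peptide FRET controls and 100% = background without 14-3-3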
eIF4E-4G inh – eIF4E–eIF4G protein interaction inhibitors, primary screen, biochemical, uHTS, TR-FRET, eIF4GI fragment | inhibition, % at 21.7 µM | hit rate 0.37% among 220,000 | TR-FRET eIF4E-eIF4GI(517-606) binding, 2 h | Eukaryotic translation initiation factor 4E (Mus musculus) + Eukaryotic translation … | AID 782, 2007;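 note: 0% = full FRET control wells and 100% = background wells lacking eIF4GI fragment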
An asterisk follows results filed as active; . = no result given; [ ] = another dose, or the depositor's remark.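 Rule for the calls, unless noted: active = inhibition above about 30% (limit read from the data); inactive = the rest.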

SMILES	EBV gp42 block	RBBP9 inhibitor	p47phox inh	WT yeast gro inh	14-3-3 Bad PPI	eIF4E-4G inh
O=P(CCCCCCCCCP(=O)(c1ccccc1)c1ccccc1)(c1ccccc1)c1ccccc1	-4	6	-66	16	-7	-7
CCCCCCCCCCCCCCCC[n+]1ccc(/C=N/O)cc1	-4	40*	97*	98*	99*[fluorescence artefact?]	70*[fluorescence artefact?]
O=C(CCSc1ccc(Cl)cc1)Nc1cccnc1	14	-3	-8	8	-9	0
Cc1cc(/C=C2\SC(=S)N(Cc3ccco3)C2=O)c(C)n1-c1cccnc1	122*	-7	-153	-17	-1	1
Cc1ccc2sc(NNC(=O)C3COc4ccccc4O3)nc2c1C (configuration not stated)	-15	-2	-21	67*	1	-2
O=C(COC(=O)c1ccc2[nH]c3c(c2c1)CCCC3)Nc1ccccc1Cl	-20	1	-2	8	-3	1
CSc1nc2ccc(NS(=O)(=O)c3ccc([N+](=O)[O-])cc3)cc2s1	3	-5	-9	.	0	4
O=[N+]([O-])c1cccc(-n2nnnc2CNCc2ccccc2)c1	-13	-6	-2	.	2	-2
CCC1=C(OC(=O)N(CC)CC)N2C(=O)OC(=NCCc3c[nH]c4ccccc34)[C@]2(Cc2ccccc2)[C@H]2C1=CC[C@H]1C(=O)N(CC)C(=O)[C@H]12	-17	.	-34	.	-2	-7
COc1ccc(N(CC(=O)N2CCN(c3ccccc3)CC2)S(=O)(=O)c2c(C)noc2C)cc1	-15	-6	-13	4	0	4
Cc1cccc(C(=O)O/N=C/c2ccc(Br)cc2)c1	-6	-7	-9	60*	-7	0
CCOC(=O)CN(c1ccccn1)S(=O)(=O)c1ccc(OC)cc1	6	2	-2	6	-2	1
Cc1nc2c(c(N3CCOCC3)n1)OCC(=O)N2	-20	-4	8	-8	74*	2
CSc1nc(SCC(=O)O)c2sc3nc(-c4ccccc4)c4c(c3c2n1)CCC4	53*	-15	-8	.	87*	57*
COc1cc(/C=C2\CC/C(=C\c3cc(OC)c(O)c(OC)c3)C2=O)cc(OC)c1O	-36	19*	-49	-9	-3	40*[fluorescence artefact?]
Cc1ccc(-c2[nH]c3ccccc3c2C(C[N+](=O)[O-])c2ccco2)cc1 (configuration not stated)	-6	-7	-20	69*	-6	5
CCCc1cc(=O)oc2cc(C)cc(O)c12	0	-7	147*	10	.	.
CC(C)(C)N1CC(OC(N)=O)C1	3	-3	-2	.	0	2
Cc1ccccc1C(=O)Nc1nnc(-c2ccc(F)cc2)o1	-4	-1	-11	70*	1	1
CN(/N=C/c1ccncc1)c1cnc2ccccc2n1	-1	1	9	-4	2	-4
Nc1nnc(-c2ccc(Cl)c([N+](=O)[O-])c2)s1	-18	-1	-3	39	-13	8
O=C(Nc1cccc(Cl)c1)c1ccc(F)c(S(=O)(=O)N2CCN(c3ccccn3)CC2)c1	8	-2	-16	26	-6	5
CC(=O)Oc1ccc2c(c1)Oc1cc(OC(C)=O)ccc1C21OC(=O)c2ccccc21	95*	16*	-34	-7	20	3
Cc1cc(C(=O)Nc2nc(-c3ccccn3)cs2)ccc1[N+](=O)[O-]	10	-7	-18	62*	-13	-1
Nc1c(C(=O)NC2CCCC2)sc2nc(-c3cccs3)ccc12	10	-4	-14	62*	-12	-11
Cc1nc(N)nc(N)c1/C=C/C(C)(C)c1ccc(Cl)cc1	-6	10	-6	69*	6	3
Cc1ccc(CN=Cc2[nH]c3ccc(Br)c(Cl)c3c2O)cc1	-15	4	-7	64*	-4	12

Source: PubChem BioAssay (several laboratories)
